High-throughput results from PubChem BioAssay.
In the library only some 1.9% were active in any assay of this set; here they are far more common.
ZTA counter: blocks Epstein-Barr virus ZTA, an EBNA-1 counter-screen; P03206; ZTA-DNA binding, fluorescence polarization; inhibition, % at 11 µM; 0.15% of 320,000 active; in the data active means inhibition above about 33%
Target sequence (P03206 whole entry, looked up): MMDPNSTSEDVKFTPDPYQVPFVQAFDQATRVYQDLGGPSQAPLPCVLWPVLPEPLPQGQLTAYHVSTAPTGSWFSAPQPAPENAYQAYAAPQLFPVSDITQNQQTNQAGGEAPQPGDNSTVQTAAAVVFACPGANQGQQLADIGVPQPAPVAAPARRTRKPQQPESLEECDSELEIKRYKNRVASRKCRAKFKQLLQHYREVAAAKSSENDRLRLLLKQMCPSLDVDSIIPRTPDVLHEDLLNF
NS3 helicase inh: inhibitors of HCV NS3 helicase, primary screen, biochemical, Cy5 molecular beacon fluorescence; 0.56% of 290,000 active; NS3 helicase DNA unwinding; Hepatitis C virus NS3 helicase; AID 1800, 2009; inhibition, % at 10.9 µM;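 active means inhibition above the mean of all tested compounds plus 3 SD, set per campaign, cut at about 35% in these data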
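Measured by: Cy5 fluorescence, 0 and 60 min reads / Assay system: NS3 helicase fragment of HCV / Control set: low DMSO, high thioflavine S at 110 µM / Times: 1 h reaction at 25 °C, ATP-initiated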
EBNA-1 inhibitor: EBNA-1 DNA-binding inhibitors, primary screen, biochemical, fluorescence polarization. inhibition, % at 14.8 µM. 0.34% of 300,000 active. AID 1950, 2009; in the data active means inhibition above about 28%
HCV core dimer: inhibitors of HCV core protein dimerization, primary screen, biochemical, TR-FRET, high-throughput; 0.33% of 300,000 active; AID 1899, 2009; TR-FRET GST/Flag-core106 dimerization, 1536-well; inhibition, % at 5 µM;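 active means inhibition above the mean of all tested compounds plus 3 SD, set per screening campaign, cut at about 45% in these data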
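Assay system: Tagged HCV core106 pair (GST and Flag) | Buffer or medium: KF-containing HEPES buffer, pH 7.45, DTT, CHAPS, BSA | Also added: Eu donor and XL665 acceptor anti-tag antibodies | Dosing: One concentration, 5 µM, in 0.5% DMSO | Timing: 4 h at 22.5 °C | Technique: TR-FRET 671 and 617 nm emission | Repeats: Singlicate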
PP1 inh: PP1-alpha phosphatase inhibitors, primary screen, counter-screen for PP5 inhibitor project, biochemical, fluorescence, OMFP substrate, single point | Serine/threonine-protein phosphatase PP1-alpha catalytic subunit (Homo sapiens), P62136 | purified PP1alpha | inhibition, % at 6.7 µM | 0.9% of 320,000 active | AID 2235, 2010;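 active means inhibition above the mean inhibition of all tested compounds plus 3 SD, computed separately for each screening campaign, cut at about 15% in these data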
Target sequence (P62136 whole entry, looked up): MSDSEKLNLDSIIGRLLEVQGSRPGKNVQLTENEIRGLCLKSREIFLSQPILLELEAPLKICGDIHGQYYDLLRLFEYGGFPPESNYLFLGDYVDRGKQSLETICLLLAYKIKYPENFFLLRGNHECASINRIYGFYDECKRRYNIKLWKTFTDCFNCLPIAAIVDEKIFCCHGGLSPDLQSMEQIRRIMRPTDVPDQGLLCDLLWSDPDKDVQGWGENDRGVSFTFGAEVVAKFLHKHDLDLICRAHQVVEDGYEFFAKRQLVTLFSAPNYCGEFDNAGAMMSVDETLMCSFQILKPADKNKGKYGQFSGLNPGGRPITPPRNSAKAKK
Of the large screens only hits and unclear results are named; the others gave an inactive call.

O=C(c1ccc([N+](=O)[O-])cc1)N1CCC(Cc2ccccc2)CC1	none
Oc1c(CN2CCOCC2)cc(COCc2ccccc2)c2cccnc12	PP1 inh 16
CCCCOc1cccc(C(=O)Nc2ccc(S(=O)(=O)Nc3nnc(CC)s3)cc2)c1	PP1 inh 15
O=C(O)c1ccc(-n2cccc2/C=C2/NC(=O)N(c3ccccc3)C2=O)cc1	none
Cc1c(C(=O)N2CCCCC2)c(S(=O)(=O)NCCc2ccc(S(N)(=O)=O)cc2)c(C)n1C	none
CCOc1ccc(NC(=O)COc2ccc(C(=O)NCc3cccc(OC)c3)cc2OC)cc1	none (no result: NS3 helicase inh, EBNA-1 inhibitor, HCV core dimer)
COc1ccc(OC)c(-c2cc(C(=O)NC3CCCC3)c3ccccc3n2)c1	none
CC1CN(C(=S)Nc2cccc(Cl)c2Cl)CC(C)O1 (stereo not given)	none
Cc1ccc(OCCCN2C(=O)C(=O)c3cc(C)ccc32)cc1	PP1 inh 17
CCOc1ccccc1NC(=O)C1(S(=O)(=O)c2ccc(Cl)cc2)CC1	none
N#CCC(=O)Nc1ccc(C(=O)OCC(=O)Nc2ccc3ccccc3c2)cc1	PP1 inh 15 (no result: NS3 helicase inh, EBNA-1 inhibitor, HCV core dimer)
N#Cc1c(SCC(=O)Nc2ccc(C(F)(F)F)cc2)sc2c(O)cc(=O)[nH]c12	none
Cc1ccc2sc(-c3ccc(NC(=O)CCN4C(=O)c5ccccc5C4=O)cc3)nc2c1	none
O=C(NCCS(=O)(=O)NC1CCCC1)c1ccc(F)cc1	none (no result: NS3 helicase inh)
Cc1cc(C(=O)OCC(=O)Nc2sc3c(c2C#N)CCC(C)C3)c2ccccc2n1 (stereo not given)	HCV core dimer 53
O=C(O)COc1ccc(/C=C2/SC(=S)N(Cc3ccccc3)C2=O)cc1	PP1 inh 15
COc1ccccc1C(CCNCc1ccc(N(C)C)cc1)c1ccc(OC(C)C)cc1 (stereo not given)	PP1 inh 16
O=C(/C=C/c1ccco1)N1CCCC(c2ccccc2)C1 (stereo not given)	HCV core dimer 48
COCCn1c(C)cc(C(=O)COC(=O)c2ccc(NC(=O)CC#N)cc2)c1C	HCV core dimer 68
COc1ccc(N(CC(=O)N/N=C/c2ccc(-c3ccc([N+](=O)[O-])cc3)o2)S(=O)(=O)c2ccc(C)cc2)cc1	HCV core dimer 52
CCOc1ccc(C2C(C#N)=C(N)SC(N)=C2C#N)c(OCC)c1	none
CCOc1ccc(NC(=O)CN2CCN(CC(=O)Nc3ccc(C(N)=O)cc3)CC2)cc1	none (no result: ZTA counter, EBNA-1 inhibitor, HCV core dimer, PP1 inh)
Cc1ccc(-n2nc3c(N4CCC(C(=O)NCc5ccccc5C)CC4)nnc(C)c3c2C)cc1	PP1 inh 16
Cn1cccc1CC(=O)N/N=C/c1cc([N+](=O)[O-])ccc1Cl	HCV core dimer 48
O=C(C1CCC(Cn2c(=O)[nH]c3ccccc3c2=O)CC1)N1CCN(c2ccccc2)CC1 (stereo not given)	none
Cn1cccc1CC(=O)N/N=C\c1c2ccccc2cc2ccccc12	PP1 inh 16
O=[N+]([O-])c1cccc(S(=O)(=O)NC2CC3CCC2C3)c1 (stereo not given)	none
Cc1c(CCC(=O)O)c(=O)oc2cc(OCc3ccccc3F)ccc12	none
O=C(OCC(=O)C12CC3CC(CC(C3)C1)C2)c1cnccn1	none
C#CCOCCOCCOCCNc1nc(N2CCN(C(=O)CCCCCCCCCCNC(=O)Cn3cc(C[C@@H](C)O)nn3)CC2)nc(N2CCN(C(=O)CCCCCCCCCCNC(=O)[C@@H](CCC(=O)O)n3cc(CCCCCN)nn3)CC2)n1	none (no result: NS3 helicase inh)
CCc1ccc(C(C)NC(=O)c2ccc(F)cc2)cc1 (stereo not given)	none
CCOP(=O)(c1ccccc1)C(O)c1ccc([N+](=O)[O-])cc1 (stereo not given)	none
O=C(C1CCC(Cn2c(=S)[nH]c3ccccc3c2=O)CC1)N1CCN(c2ccccc2)CC1 (stereo not given)	HCV core dimer 53
O=C(Nc1nc(-c2ccccn2)cs1)c1ccco1	PP1 inh 16
O=c1cc(CSc2nnc(NC3CCCCC3)s2)nc2sccn12	none
COC(=O)C1=C(C)N(Cc2ccccc2)C(=NCCCCO)N[C@H]1c1ccccc1	PP1 inh 16
Cn1c(=O)c2c(SCC(=O)NCc3ccco3)nc(-c3ccccc3Cl)nc2n(C)c1=O	PP1 inh 17
CCCCc1ccc(C2C(C#N)=C(N)SC(N)=C2C#N)s1	HCV core dimer 59
COc1ccc(-c2csc3nc(-c4ccc(C)cc4)oc(=O)c23)cc1OC	HCV core dimer 50
Cc1ccc(-c2cc(Cc3ccncc3)c(=O)[nH]n2)cc1	none
COC/C=C/C1=CC2=CC(=O)C(C)(OC(=O)c3cnc4ccccc4n3)C(=O)C2=CN1c1ccc(OC)cc1 (stereo not given)	PP1 inh 18 (no result: NS3 helicase inh)
CCOC(=O)[C@H]1[C@H]2COc3ccc(Br)cc3[C@@H]2N2C(=O)CN(CC3CCCO3)C(=O)[C@@]12C (stereo not given in full)	none (no result: NS3 helicase inh, EBNA-1 inhibitor, HCV core dimer)
COC(=O)c1ccc(NC(=O)C(=O)c2cn(CC(=O)N3CCOCC3)c3ccccc23)cc1	none
COc1ccc(/C=C/C(=O)NC(=S)Nc2ccc(S(=O)(=O)Nc3ccc(OC)nn3)cc2)cc1	none
COc1ccccc1C1NC(=O)NC(C)=C1C(=O)OC1CCCC(C)C1 (stereo not given)	none
O=C(NCC1CCCO1)C(=Cc1cccc([N+](=O)[O-])c1)C(=O)NCC1CCCO1 (stereo not given)	none
COc1ccccc1-c1nnc(SCC(=O)c2ccc(C3CCCCC3)cc2)n1Cc1ccco1	PP1 inh 17
COc1ccccc1NCC(=O)N/N=C(\C)c1cccs1	none
O=C1CC(/C=C/c2ccccn2)=Nc2ccccc2N1	none
CCOC(=O)c1ccc(N2C(=O)C3C(C2=O)C(C(=O)c2ccc(Cl)cc2)N2CCCC32)cc1 (stereo not given)	HCV core dimer 74
C=CCn1c(SCc2cc(=O)n3ccsc3n2)nnc1C1CCCCC1	HCV core dimer 69
Cc1ccccc1/C=N/Nc1nc2ccccc2[nH]1	none
Cc1cccc(OCCCN2C(=O)C(=O)c3cc(C)ccc32)c1	PP1 inh 16
O=C(COC(=O)C1CCC1)NCc1ccc(F)cc1	none (no result: NS3 helicase inh)
O=C1CC(/C=C/c2ccco2)=Nc2ccccc2N1	HCV core dimer 58
COc1ccccc1-c1cc(C(=O)Nc2sc3c(c2C#N)CCC(C)C3)c2ccccc2n1 (stereo not given)	HCV core dimer 47
Cc1ccc(-c2ccc(/C=C3\C(=O)ON=C3c3ccccc3)o2)c([N+](=O)[O-])c1	PP1 inh 17
Cc1ccc(NC(=O)COC(=O)c2ccccc2Nc2ccccc2)cc1	none
COc1ccc(N(CC(=O)N/N=C/c2ccc(-c3ccc([N+](=O)[O-])cc3)o2)S(=O)(=O)c2ccc(C)cc2)cc1Cl	HCV core dimer 63
CCOc1ccc(C(=O)NCC(=O)NCC(c2ccc(OC)cc2)N2CCOCC2)cc1OCC (stereo not given)	none (no result: NS3 helicase inh)
COc1ccc2oc(C(=O)Nc3nc(-c4ccccn4)cs3)c(C)c2c1	HCV core dimer 56 (no result: NS3 helicase inh)
